Assay results of several laboratories.
Lines come from different studies, so protocols differ.
Target: Glycogen synthase kinase-3 beta (GSK3B, Homo sapiens, UniProt P49841)

assay	conditions	endpoint	value	SMILES
cell-free assay	0.5 µM	remaining signal	48.1%	Nc1cccc(-c2cc3c(Oc4cccc(O)c4)ncnc3[nH]2)c1
enzyme activity, inhibitor	5 µM	remaining activity	95.7%	O=C(Nc1cnn(-c2csc(C(=O)NC3COC3)c2)c1)Nc1c(F)cccc1Cl
enzyme activity, inhibitor	20 µM	remaining activity	57%	Nc1ncnc2occ(-c3ccc(NC(=O)Nc4cc(C(F)(F)F)ccc4F)cc3)c12
cell-free assay, competition with immobilised ligand	1 µM	remaining binding	100%	O=C(O)[C@H]1[C@H](Cn2nnc3ccccc3c2=O)CC[C@@H]1C(=O)c1ccc(OCCC2CCOCC2)cc1
enzyme activity, inhibitor, ADP detection	100 µM	inhibition	26.1%	O=c1cccc(C=Cc2ccc3c(c2)OCO3)o1
enzyme activity, inhibitor	1 µM	remaining activity	81.6%	CC(C)(O)[C@H]1CC[C@H](Nc2ccc3ncc(-c4cccc(C(F)(F)F)c4)n3n2)CC1
enzyme activity, inhibitor, ADP detection	100 µM	inhibition	29%	COc1cc(-c2coc3cc(O)c(OC)c(O)c3c2=O)cc(O)c1OC
cell-free assay	0.5 µM	remaining signal	2.71%	N#CCCc1ccc2c(c1)-c1[nH]c3ccc([N+](=O)[O-])cc3c1CC(=O)N2
enzyme activity, inhibitor, radiometric	1 µM	remaining activity	91%	CC(C)(C)c1nc2c(s1)c1nc(N)ncc1c1ccc(NS(=O)(=O)c3c(F)cccc3F)c(F)c12
enzyme activity, inhibitor, radiometric	10 µM	remaining activity	52%	COc1cc(Nc2cnc(C#N)c(O[C@H](C)CN(C)C)n2)ncc1-c1cnn(C)c1
enzyme activity, inhibitor, ADP detection	100 µM	inhibition	11.7%	Cc1cc(NS(=O)(=O)c2ccc(N)cc2)nc(C)n1
cell-free assay	0.5 µM	remaining signal	96%	CC(C)n1cnc2c(Nc3cccc(Cl)c3)nc(NCCO)nc21
cell-free assay, competition with immobilised ligand	0.1 µM	remaining binding	90%	C[C@@H]1CN(c2cc(-c3n[nH]c4ccc(OC5(C)CC5)cc34)ncn2)C[C@H](C)O1
enzyme activity, inhibitor, radiometric	5 µM	activity vs control	98%	FC(F)(F)Oc1cccc(-c2cnc3ccc(-c4ccncc4)nn23)c1
enzyme activity, inhibitor	0.5 µM	remaining activity	112%	O=c1c2ccccc2[nH]c(=S)n1CCN1CCC(=C(c2ccc(F)cc2)c2ccc(F)cc2)CC1
enzyme activity, inhibitor, ADP detection	100 µM	inhibition	15.7%	COc1ccc([C@H]2COc3c(ccc(O)c3OC)C2)c(OC)c1O
cell-free assay, competition with immobilised ligand	1 µM	remaining binding	81%	CCC(=O)N[C@H]1CC[C@@H](C(=O)N(C)c2ccc(-c3nc4ccccc4o3)cc2)C1
cell-free assay	0.5 µM	remaining signal	22%	Nc1nc(Nc2ccc(S(N)(=O)=O)cc2)nn1C(=O)c1c(F)cccc1F

assay	conditions	endpoint	value	SMILES
cell-free assay, competition with immobilised ligand	1 µM	remaining binding	62.6%	COc1cccc(CNC(=O)c2nc3scc(COCc4ccc(C(=O)O)cc4)c3c(=O)[nH]2)c1
cell-free assay	0.5 µM	remaining signal	114%	Cn1sc(=O)n(Cc2ccccc2)c1=O
enzyme activity, inhibitor, ADP detection	100 µM	inhibition	46.1%	CC1CCc2c(N3CCC(O)CC3)c(F)cc3c(=O)c(C(=O)O)cn1c23 (stereo not drawn)
cell-free assay	10 µM	remaining signal	26%	Cc1ccc(NC(=O)c2ccc(C)c(C(F)(F)F)c2)cc1C#Cc1nn(C2CCC(O)CC2)c2ncnc(N)c12 (stereo not drawn)
enzyme activity, inhibitor, ADP detection	100 µM	inhibition	18.9%	Cc1cccc(C)c1NC(=O)c1ccccc1C(=O)O
enzyme activity, inhibitor	10 µM	remaining activity	93%	CCN(CC)c1ccc(C2=NNC(=O)CC2C)cc1[N+](=O)[O-] (stereo not drawn)
cell-free assay, competition with immobilised ligand	1 µM	remaining binding	85%	CS(=O)(=O)c1cc(C2(NC(=O)c3cncc4c3cnn4-c3ccc(F)cc3)CC2)ccn1
enzyme activity, inhibitor	1 µM	activity vs control	102%	Cc1ccc(C(=O)NCc2ccsc2)cc1C#Cc1cn(C(C)C)c2ncnc(N)c12
cell-free assay, competition with immobilised ligand	1 µM	remaining binding	100%	Cc1nc(C2CCN(C(=O)c3ccc(OC(F)(F)F)cc3N)CC2)c2ncc(N3CCN(C)CC3)cc2n1
enzyme activity, inhibitor, radiometric	1 µM	remaining activity	7%	Cc1cnc(NC2CCOCC2)nc1-n1cnc(C(=O)NC(CN)c2cc(F)cc(Cl)c2)c1 (stereo not drawn)
enzyme activity, inhibitor, ADP detection	100 µM	inhibition	45.4%	Cc1cnc(C(=O)NCCc2ccc(S(=O)(=O)NC(=O)NC3CCCCC3)cc2)cn1
enzyme activity, inhibitor, FRET	10 µM	inhibition	7%	CN(C)C1CCN(CC#Cc2nn(C3CCCC3)c3nc(NCc4ccccc4)ncc23)C1 (stereo not drawn)
enzyme activity, inhibitor, ADP detection	100 µM	inhibition	50.5%	Oc1cc2c(cc1O)C1c3ccc(O)c(O)c3OCC1(O)C2 (stereo not drawn)
cell-free assay	0.5 µM	remaining signal	97.8%	COc1ccc(COc2ccc(Cc3cnc(N)nc3N)cc2OC)cc1
cell-free assay, competition with immobilised ligand	1 µM	remaining binding	100%	C[C@H](c1ccc(F)cc1)N(Cc1cccc(C(=O)O)c1)C(=O)c1cnc2ccccc2c1
enzyme activity, inhibitor	10 µM	remaining activity	76%	Cn1c(=O)n(-c2ccc(C(C)(C)C#N)cc2)c2c3cc(-c4cnc5ccccc5c4)ccc3ncc21
cell-free assay, competition with immobilised ligand	1 µM	remaining binding	100%	CS(=O)(=O)NCC[C@H](NC(=O)c1cncc2c1cnn2-c1ccc(F)cc1)c1ccnc(S(C)(=O)=O)c1
enzyme activity, inhibitor	0.5 µM	remaining activity	99.7%	Nc1[nH]nc2nc3ccccc3nc12
